Source: ChEMBL document CHEMBL3526048, “In vitro metabolism of rivoglitazone, a novel peroxisome proliferator-activated receptor γ agonist, in rat, monkey, and human liver microsomes and freshly isolated hepatocytes” (Drug Metab Dispos, 2011)

How the values were obtained:
[1] = target: T1, UDP-glucuronosyltransferase 2B7 (Homo sapiens, UniProt P16662); assay: Activity of human UGT2B7 expressed in microsomes isolated from baculovirus infected insect cell assessed as enzyme-mediated compound formation treated with [14C]-rivoglitazone at 20 uM after 4 hrs by radio-HPLC/LC-MS/MS analysis in presence of UDPGA, UDPGA/SAM
T1 sequence (P16662 whole entry): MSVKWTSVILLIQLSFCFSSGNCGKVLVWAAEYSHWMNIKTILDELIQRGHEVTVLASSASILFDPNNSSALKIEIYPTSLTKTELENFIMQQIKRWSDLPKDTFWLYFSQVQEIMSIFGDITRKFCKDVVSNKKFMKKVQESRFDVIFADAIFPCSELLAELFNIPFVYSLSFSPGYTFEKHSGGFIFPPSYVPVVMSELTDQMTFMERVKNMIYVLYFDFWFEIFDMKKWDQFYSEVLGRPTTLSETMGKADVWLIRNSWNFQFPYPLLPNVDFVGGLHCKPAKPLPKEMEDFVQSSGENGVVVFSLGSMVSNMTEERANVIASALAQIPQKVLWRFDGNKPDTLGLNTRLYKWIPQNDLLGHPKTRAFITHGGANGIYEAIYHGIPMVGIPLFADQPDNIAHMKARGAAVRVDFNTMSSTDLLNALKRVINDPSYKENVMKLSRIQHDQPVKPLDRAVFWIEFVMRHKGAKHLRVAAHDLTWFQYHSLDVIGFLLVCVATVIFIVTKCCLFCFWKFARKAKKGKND

[2] = Drug metabolism in cynomolgus monkey liver microsomes assessed as formation of 5-hydroxy-5-(4-((6-methoxy-1-methyl-1H-benzo[d]imidazol-2-yl)methoxy)benzyl)thiazolidine-2,4-dione at 20 uM after 2 hrs by radio-HPLC/LC-MS/MS analysis in presence of NADPH-generating system and NADPH-generating system/SAM; type: ADME, Macaca fascicularis
[3] = Drug metabolism in cynomolgus monkey liver microsomes assessed as formation of (2S,3S,4S,5R,6R)-6-((1-carboxy-2-(4-((6-methoxy-1-methyl-1H-benzo[d]imidazol-2-yl)methoxy)phenyl)ethylthio)carbonylamino)-3,4,5-trihydroxytetrahydro-2H-pyran-2-carboxylic acid at 20 uM after 4 hrs by radio-HPLC/LC-MS/MS analysis in presence of UDPGA and UDPGA/SAM; type: ADME, Macaca fascicularis
[4] = target: T2, Cytochrome P450 2C8 (Homo sapiens, UniProt P10632); assay: Activity of human CYP2C8 expressed in microsomes isolated from baculovirus infected insect cell assessed as enzyme-mediated 3-(4-((6-methoxy-1-methyl-1H-benzo[d]imidazol-2-yl)methoxy)phenyl)-2-(methylsulfonyl)propanamide formation at 20 uM after 2 hrs by radio-HPLC/LC-MS/MS analysis in presence of NADPH-generating system/SAM; type: ADME
T2 sequence (P10632 whole entry): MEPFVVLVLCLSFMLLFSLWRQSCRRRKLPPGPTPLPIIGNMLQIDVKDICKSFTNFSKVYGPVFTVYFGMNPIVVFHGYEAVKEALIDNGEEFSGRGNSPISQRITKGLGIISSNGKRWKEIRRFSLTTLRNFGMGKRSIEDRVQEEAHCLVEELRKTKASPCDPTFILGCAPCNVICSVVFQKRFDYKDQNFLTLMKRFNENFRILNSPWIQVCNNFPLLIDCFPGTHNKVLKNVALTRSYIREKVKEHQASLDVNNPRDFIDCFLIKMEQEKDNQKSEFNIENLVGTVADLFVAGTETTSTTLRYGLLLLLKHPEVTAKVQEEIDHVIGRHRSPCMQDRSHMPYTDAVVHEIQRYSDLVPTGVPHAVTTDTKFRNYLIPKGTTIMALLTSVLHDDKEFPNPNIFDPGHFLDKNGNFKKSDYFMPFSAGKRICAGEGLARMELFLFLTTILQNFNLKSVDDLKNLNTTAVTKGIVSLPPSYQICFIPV

[5] = tested on: Liver microsome; assay: Drug metabolism in Sprague-Dawley rat liver microsomes assessed as formation of 5-(4-((6-methoxy-1H-benzo[d]imidazol-2-yl)methoxy)benzyl)thiazolidine-2,4-dione at 20 uM after 2 hrs by radio-HPLC/LC-MS/MS analysis in presence of NADPH-generating system and NADPH-generating system/SAM; type: ADME
[6] = Drug metabolism in human hepatocytes assessed as formation of (2S,3S,4S,5R,6R)-3,4,5-trihydroxy-6-(5-(4-((6-methoxy-1-methyl-1H-benzo[d]imidazol-2-yl)methoxy)benzyl)-2,4-dioxothiazolidin-3-yl)tetrahydro-2H-pyran-2-carboxylic acid at 30 uM after 3 hrs by radio-HPLC/LC-MS/MS analysis in presence of UDPGA and UDPGA/SAM; type: ADME, cell-based, Hepatocyte
[7] = target: Cytochrome P450 3A4 (Homo sapiens, UniProt P08684); assay: Activity of human CYP3A4 expressed in microsomes isolated from baculovirus infected insect cell assessed as enzyme-mediated 2-amino-3-((1-carboxy-2-(4-((6-methoxy-1-methyl-1H-benzo[d]imidazol-2-yl)methoxy)phenyl)ethyl)disulfanyl)propanoic acid formation at 20 uM after 2 hrs by radio-HPLC/LC-MS/MS analysis; type: ADME
Sequence of Cytochrome P450 3A4 (P08684 whole entry): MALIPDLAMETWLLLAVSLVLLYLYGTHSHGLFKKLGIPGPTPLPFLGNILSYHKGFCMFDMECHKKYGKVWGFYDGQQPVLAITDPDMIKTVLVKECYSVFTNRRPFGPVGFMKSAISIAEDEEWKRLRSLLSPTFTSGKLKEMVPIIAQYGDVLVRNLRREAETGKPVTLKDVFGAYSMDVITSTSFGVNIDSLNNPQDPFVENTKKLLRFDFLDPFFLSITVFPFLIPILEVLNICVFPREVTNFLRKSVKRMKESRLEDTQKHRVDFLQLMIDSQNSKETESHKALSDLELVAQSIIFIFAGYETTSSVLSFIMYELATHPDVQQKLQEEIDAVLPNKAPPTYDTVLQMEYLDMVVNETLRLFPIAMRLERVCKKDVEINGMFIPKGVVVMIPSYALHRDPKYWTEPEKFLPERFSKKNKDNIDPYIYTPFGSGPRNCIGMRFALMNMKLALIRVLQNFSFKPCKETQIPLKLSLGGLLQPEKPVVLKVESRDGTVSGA
Summary of the method: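 Baculovirus-insect-cell microsomes expressing the human CYP (1 mg/ml protein) were incubated with [14C]rivoglitazone (20 μM) in 50 mM potassium phosphate (pH 7.4) or 100 mM Tris-HCl (pH 7.5) with an NADPH-generating system (2 mM NADP+, 20 mM glucose 6-phosphate, 2 units/ml G6PDH, 10 mM MgCl2) for 2 h at 37°C. Insect-cell control supersomes served as the control. Reactions were stopped with acetonitrile, and the concentrated supernatants were analysed by radio-HPLC, LC-MS and LC-MS/MS.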

[8] = target: T3, UDP-glucuronosyltransferase 1A10 (Homo sapiens, UniProt Q9HAW8); assay: Activity of human UGT1A10 expressed in microsomes isolated from baculovirus infected insect cell assessed as enzyme-mediated (2S,3S,4S,5R,6R)-6-((1-carboxy-2-(4-((6-methoxy-1-methyl-1H-benzo[d]imidazol-2-yl)methoxy)phenyl)ethylthio)carbonylamino)-3,4,5-trihydroxytetrahydro-2H-pyran-2-carboxylic acid formation at 20 uM after 4 hrs by radio-HPLC/LC-MS/MS analysis in presence of UDPGA; type: ADME
T3 sequence (Q9HAW8 whole entry): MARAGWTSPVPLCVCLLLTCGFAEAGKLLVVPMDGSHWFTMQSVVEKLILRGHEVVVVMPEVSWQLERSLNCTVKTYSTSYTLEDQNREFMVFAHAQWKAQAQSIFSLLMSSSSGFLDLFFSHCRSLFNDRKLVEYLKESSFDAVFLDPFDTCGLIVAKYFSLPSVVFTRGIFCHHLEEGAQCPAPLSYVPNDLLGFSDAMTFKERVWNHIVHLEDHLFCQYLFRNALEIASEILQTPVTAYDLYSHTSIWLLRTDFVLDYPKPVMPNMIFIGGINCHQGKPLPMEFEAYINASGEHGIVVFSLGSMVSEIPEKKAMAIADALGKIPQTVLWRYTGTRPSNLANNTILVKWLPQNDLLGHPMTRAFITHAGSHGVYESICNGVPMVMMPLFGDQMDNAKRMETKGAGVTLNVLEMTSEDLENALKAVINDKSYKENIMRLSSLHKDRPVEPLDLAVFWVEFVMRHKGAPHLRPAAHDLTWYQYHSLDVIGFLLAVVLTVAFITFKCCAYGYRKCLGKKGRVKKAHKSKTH
Summary of the method: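 Alamethicin (50 μg/mg protein, 15 min on ice) pretreated expressed human UGT microsomes (1 mg/ml protein) from baculovirus-infected insect cells. Incubation with [¹⁴C]rivoglitazone (20 μM) in 100 mM Tris-HCl (pH 7.5) with 10 mM MgCl₂, started by 5 mM UDPGA, 4 h at 37°C with shaking. UGT insect-cell control supersomes were run alongside. Acetonitrile stop, concentrated supernatant analysed by radio-HPLC, LC-MS and LC-MS/MS.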

| Drug metabolism [1] | Drug metabolism [2] | Drug metabolism [3] | Drug metabolism [4] | Drug metabolism [5] | Drug metabolism [6] | Drug metabolism [7] | Drug metabolism [8] | Compound |
| --- | --- | --- | --- | --- | --- | --- | --- | --- |
| metabolite_detected |  |  |  |  |  |  |  | COc1ccc2nc(COc3ccc(CC(S)C(=O)O)cc3)n(C)c2c1 (stereo not drawn) |
|  | metabolite_detected | metabolite_detected | metabolite_not_detected | metabolite_detected | metabolite_detected | metabolite_not_detected | metabolite_not_detected | COc1ccc2nc(COc3ccc(C[14CH]4SC(=O)NC4=O)cc3)n(C)c2c1.Cl (racemic) |
